Screens: PubChem, several laboratories
Rtt109 HAT inh: C. albicans Rtt109 histone acetyltransferase inhibition; inhibition, % at 34.9 µM; Q5AAJ8; purified Rtt109/Vps75, ThioGlo CoA-SH fluorescence, 4 h; 330,000 tested, 0.16% active;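 active = inhibition of at least 50% in every replicate; inconclusive = best replicate reaches 50% inhibition but some replicates fall short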
JMJD2C inh: human JMJD2C demethylase inhibition | GST-JMJD2C(1-420) H3K9me3 demethylation, DELFIA europium | Q9H3R0 | 330,000 tested, 0.069% active | inhibition, % at 2.35 µM;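 active = more than half of a compound's replicate wells show inhibition beyond 50%, single wells judged on their own value; inconclusive = some, but no more than half, of replicates pass 50% inhibition; inactive = no replicate passes 50% inhibition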;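 also: signal counts dimethyl H3K9 product captured on neutravidin plate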
Target sequence (Q9H3R0 1-420 limits assumed): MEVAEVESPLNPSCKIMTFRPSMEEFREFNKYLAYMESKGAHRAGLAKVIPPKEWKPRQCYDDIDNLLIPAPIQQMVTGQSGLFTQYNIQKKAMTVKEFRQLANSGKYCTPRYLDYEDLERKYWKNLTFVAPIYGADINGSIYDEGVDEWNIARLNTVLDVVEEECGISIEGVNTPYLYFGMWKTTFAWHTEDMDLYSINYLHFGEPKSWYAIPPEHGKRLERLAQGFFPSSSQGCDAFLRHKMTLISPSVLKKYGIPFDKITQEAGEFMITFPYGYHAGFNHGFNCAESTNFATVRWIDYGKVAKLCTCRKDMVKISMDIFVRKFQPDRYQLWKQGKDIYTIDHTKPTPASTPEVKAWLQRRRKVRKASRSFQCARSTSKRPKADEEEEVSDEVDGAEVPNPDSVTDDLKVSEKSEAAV
T cell modulator: modulates CD8 T cell binding to vesicles; 2C CD8+ T cell-vesicle binding, flow cytometry; active compounds read low; response (vesicle binding), % at 7 µM; 330,000 tested, 0.068% active; AID 2052;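 active = response, share of CD8 T cells binding vesicles, and their 90th percentile fluorescence all below set limits, cut at about 80% in these data, passing the limit was not always enough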;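 also: values below 100% mean blocked vesicle binding to the CD8+ T cells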
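Assay system: 2C TCR transgenic mouse naive CD8+ T cells, MACS-purified | Read-out: CD8+ gate FL2 mean fluorescence as % of same-row positive control | Signal: High-throughput flow cytometry with anti-B7-1 and anti-CD8 staining | Timing: Binding step 1.5 h, 37 °C, antibody labelling 20 min, ice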
NR3A LBD binder: modulators (binders) of human NR3A ligand-binding domain; Tm shift relative to glycine control, % at 25 µM; 340,000 tested, 2.5% active; NR3A LBD differential scanning fluorimetry, Tm shift; 0% = protein alone, 100% = glycine-bound protein;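 active = melting temperature shift of at least 10% of the positive control shift, at one fixed dose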
Each line names hits and unclear results; the compound was inactive in the other large screens. Rows were chosen to be rich in hits. Some 2.8% of all compounds tested hit in one or more screens of this group.

CC(OC(=O)c1ccc([N+](=O)[O-])o1)C(=O)Nc1nc(-c2ccc(F)c(F)c2)cs1 (stereo unspecified)	NR3A LBD binder 14.8 (no result: JMJD2C inh, T cell modulator)
CCOc1ccc(/C=N/NC(=O)c2ccc(CSc3nc4ccccc4[nH]3)cc2)cc1	NR3A LBD binder 11
CC(=O)Oc1ccc(OC(C)=O)c2c1CC(C)=C(C)C2	none
O=C(Nc1cccc(O)c1)c1cccc(C(=O)Nc2cccc(O)c2)c1	NR3A LBD binder 33.6
COc1ccc(CN(C)Cc2c(O)ccc3cc(Br)ccc23)cc1OC	none
O=C(CN1C(=O)c2ccc([N+](=O)[O-])cc2C1=O)NC1CCCCCC1	none (no result: Rtt109 HAT inh)
Cc1ccccc1C(=O)Nc1ccc(S(=O)(=O)N2CC(C)OC(C)C2)cc1 (stereo unspecified)	none
O=C(Nc1ccccc1)c1ccccc1NS(=O)(=O)c1ccc(Cl)s1	NR3A LBD binder 21.7
Cc1n[nH]c(C)c1S(=O)(=O)N1CCOCC1	NR3A LBD binder 14
COc1ccc(Cl)cc1C(=O)O/N=C(\N)c1ccc(Cl)cc1	NR3A LBD binder 20
COCCCNc1nc(-c2ccncc2)nc2ccccc12	none
O=C(Cn1nnc(-c2cc(C(F)(F)F)cc(C(F)(F)F)c2)n1)NNC(=S)Nc1ccc(Cl)cc1	NR3A LBD binder 35.9
CN1c2ccsc2C(O)=C(C(=S)Nc2ccc(F)c(Cl)c2)S1(=O)=O	NR3A LBD binder 26
Cc1csc2c(N3CCN(C(=S)Nc4ccc(C(F)(F)F)cc4)CC3)ncnc12	none
O=C(Nc1ccc2c(c1)oc1ccccc12)c1ccc2c(c1)OCO2	NR3A LBD binder 25.4
Fc1cc(F)c2nc(Nc3nc4cc5c(cc4s3)OCO5)sc2c1	NR3A LBD binder 16
COc1ccc(N(C(=O)c2ccco2)C(C(=O)NC2CCCC2)c2ccc(N(C)C)cc2)cc1 (stereo unspecified)	NR3A LBD binder 10
COc1cc(C(=O)O)c2c(c1C)OC(=O)c1c(C)cc(O)c(C=O)c1O2	none
Cc1cc(C)cc(-n2nnnc2SCC(=O)Nc2nc(-c3ccc(F)cc3)cs2)c1	none (no result: NR3A LBD binder)
CCNc1nc(NC(C)(C)C)nc(N2CCCCC2)n1	none
COc1ccc(Br)cc1CN(C)C(=O)c1ccccc1OCc1c(C)noc1C	none
COc1cc(/C=N/NC(N)=S)ccc1OC(=O)c1ccc(C)cc1	NR3A LBD binder 25.9
Cc1cccc(NC(=O)CNC(=O)CN2C(=O)NC(C)(CCC(C)C)C2=O)c1C (stereo unspecified)	none (no result: JMJD2C inh, T cell modulator)
O=C(Nc1ccccc1O)c1ccccc1O	NR3A LBD binder 15
CC1CCCN(C(=O)c2cn(-c3ccccc3)nc2-c2cccnc2)C1 (stereo unspecified)	none
O=C(Nc1ccc(Cl)c(Cl)c1)c1ccc2c(c1)OCO2	NR3A LBD binder 37
Clc1ccccc1CSc1cnnc2ccccc12	none (no result: JMJD2C inh, T cell modulator)
O=C(N/N=C/c1cccc(O)c1)c1ccc(NC(=O)C2CCCCC2)cc1	NR3A LBD binder 10.1
O=C(CN1C(=O)NC(Cc2c[nH]c3ccccc23)C1=O)Nc1cccc(S(=O)(=O)N2CCCC2)c1 (stereo unspecified)	none
CC(NC1=CC(=O)c2cccnc2C1=O)C(O)c1ccccc1 (stereo unspecified)	none (no result: JMJD2C inh, T cell modulator)
COc1ccc(N2CSC3=C(C#N)C(c4cccs4)CC(=O)N3C2)cc1 (stereo unspecified)	NR3A LBD binder 19
CC(=O)Oc1ccc(-c2csc(Nc3ccc(S(N)(=O)=O)cc3)n2)cc1	none
O=[N+]([O-])c1ccc(NCc2ccc(Cl)cc2)nc1	none
CN(C)c1ccc(NC(=O)/C=C/c2c(Cl)cccc2Cl)cc1	none
CC/C(=N\Nc1ccccc1[N+](=O)[O-])c1ccc(O)cc1	none
Cc1ccc2nc(-c3ccc(SCC(=O)Nc4nc(C)cs4)nc3)[nH]c2c1	none
FC(F)(F)c1ccccc1/C=N/N1CCN(Cc2ccccc2)CC1	NR3A LBD binder 18.0
O=C(Nc1cc(S(=O)(=O)N2CCCCC2)ccc1Cl)c1ccccc1NS(=O)(=O)c1ccc(F)cc1	NR3A LBD binder 21
O=C(O)CN1C(=O)/C(=C\c2cc(Br)ccc2OCc2ccc(Cl)cc2Cl)SC1=S	NR3A LBD binder 29
O=C(N/N=C1/SCC(=O)N1Cc1ccco1)c1ccccc1F	NR3A LBD binder 16
COc1ccc(/C=N/Nc2nc(-c3cccnc3)nc3ccccc23)cc1OC	none
COc1ccc2c(n1)Sc1nc3ccccc3nc1N2	NR3A LBD binder 33.9
O=C(COC(=O)c1cccc(NS(=O)(=O)c2ccc(F)c(F)c2)c1)NC(=O)NC1CCCCC1	NR3A LBD binder 23
COc1cccc(C(=O)NNC(=O)c2sccc2-n2cccc2)c1	none
COc1cc(C(=O)Nc2cccc(NC(=O)c3cccs3)c2)cc(OC)c1OC	none
COc1ccc(-c2nc(NC(=O)c3ccc(OCC(=O)Nc4ccc(F)cc4)c(OC)c3)sc2C)cc1	NR3A LBD binder 11
CC1Cc2ccccc2N1C(=O)COC(=O)c1ccc(O)cc1 (stereo unspecified)	Rtt109 HAT inh 51.6
Cc1cc(C)n(CC(=O)c2ccc(Br)cc2)c(=O)c1C#N	none
CC(=O)c1ccc(NC(=S)NC(=O)Cc2ccc(Cl)cc2)cc1	none
COc1ccc(S(=O)(=O)NCC(c2ccc(C)cc2)N2CCN(C)CC2)cc1 (stereo unspecified)	none
COc1ccc(NC(=O)c2ccc(S(=O)(=O)N3CCCC3)cc2)cc1OC	none
Cc1ccc(S(=O)(=O)N/N=C\c2cn(-c3ccccc3)nc2-c2ccccc2)cc1	NR3A LBD binder 29
Cc1ccc(NC(=S)NNC(=S)Nc2ccc(C)cc2C)cc1	NR3A LBD binder 11.3
Oc1ccc(-c2nc3c4c(ncn3n2)-c2ccccc2CC42CCCC2)cc1	NR3A LBD binder 60.6
N#Cc1c(C(F)(F)F)cc(Cc2ccccc2)nc1SCC(=O)NCC(=O)O	none
Cc1c(N=C2N=C(NC(=O)NC(C)(C)C)c3ccccc32)c(=O)n(-c2ccccc2)n1C	T cell modulator 32
O=S(=O)(NCCNS(=O)(=O)c1c(F)cccc1F)c1ccc2c(c1)OCCO2	none (no result: JMJD2C inh)
Cc1cc(CN2C(=O)c3ccccc3C2=O)no1	Rtt109 HAT inh 57.5
Cc1ccccc1NS(=O)(=O)c1ccc(NC(=O)CSCc2ccc(Br)cc2)cc1	T cell modulator 0.0, NR3A LBD binder 22
COc1cc(CCCN2CCNC[C@@H]2Cc2ccccc2)cc(OC)c1OC	none
Cc1ccc(-n2nnnc2SCC(=O)Nc2nc(-c3ccc(F)cc3)cs2)cc1C	NR3A LBD binder 30 (no result: T cell modulator)
Cc1c(C(=O)N/N=C/c2ccc(Cl)cc2)[nH]c2ccc(Cl)cc12	NR3A LBD binder 26
CNC(=S)N/N=C/c1ccc(-c2ccc(Cl)c([N+](=O)[O-])c2)o1	none
COc1ccc(C(=O)Nc2ccc(S(=O)(=O)N3CCCC3)cc2)cc1[N+](=O)[O-]	NR3A LBD binder 41.0
Cc1c(C(=O)Nc2cccc([N+](=O)[O-])c2)csc1-c1ccccc1	NR3A LBD binder 13
O=C(Nc1cccc([N+](=O)[O-])c1)c1cccc(C(=O)Nc2cccc([N+](=O)[O-])c2)c1	none
O=c1cc(-c2ccc([N+](=O)[O-])cc2)c2ccc(O)cc2o1	none
O=C(c1cc(-c2cccs2)on1)N1CCN(c2ccccc2)CC1	none
COc1ccccc1NC(=O)COC(=O)CCC1CCCC1	none
CCOC(=O)C1C(C(C)=O)=C(c2ccccc2)c2ccccc2N1S(=O)(=O)C(F)(F)F (stereo unspecified)	NR3A LBD binder 11 (no result: JMJD2C inh, T cell modulator)
CC(C)(C)NS(=O)(=O)c1ccc(NC(=O)C(Sc2ccccc2)c2ccccc2)cc1 (stereo unspecified)	NR3A LBD binder 23
